The values below come from ChEMBL document CHEMBL3526151, “Reversible disulfide formation of the glutamate carboxypeptidase II inhibitor E2072 results in prolonged systemic exposures in vivo” (Drug Metab Dispos, 2012).

Data set [1] can be described thus: AUC(0 to infinity) in Sprague-Dawley rat at 10 mg/kg, po administered via gavage measured under fed conditions by LC-MS/MS analysis. The class given is ADME, organism-based. More on the design: time infinity, dose 10 mg/kg, route oral. As to conditions: plasma. A digest of the protocol: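 Nonfasted male Sprague-Dawley rats given a single 10 mg/kg oral dose in 50 mM HEPES buffered saline, pH 7.4. Plasma collected 0.25–24 h into heparin/NEM tubes and assayed by LC-MS/MS. Noncompartmental parameters derived, including Cl/F and Vd/F. Mean ± S.D., n = 6–9.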

Data set [2] can be described thus: Metabolic stability in Sprague-Dawley rat plasma assessed as compound remaining at 5 uM after 1 hr by LC-MS/MS analysis. The class given is ADME, cell-free. As to conditions: read-out: Stability. A digest of the protocol:
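Compound at 5 and 10 µM was incubated at 37°C in Sprague-Dawley rat or cynomolgus monkey plasma. Aliquots taken at 0, 30 and 60 min were quenched with acetonitrile and analyzed by LC-MS/MS. Percent remaining = analyte/internal-standard area ratio at time t divided by that at time 0.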

Data set [3] can be described thus: AUC(0 to last) in Sprague-Dawley rat at 30 mg/kg, po administered via gavage measured under fasted conditions by LC-MS/MS analysis. It is filed as ADME, organism-based. Further details: time 0 - last, dose 30 mg/kg, route oral. To be noted: plasma. The method, boiled down: (§1)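 Fasted male Sprague-Dawley rats (280–330 g) received 0.1, 1, 10 or 30 mg/kg by oral gavage in 50 mM HEPES buffered saline, pH 7.4. Blood drawn at 0.25–24 h into heparin/NEM tubes; plasma analyzed by LC-MS/MS. Cmax taken as observed. AUC by linear trapezoidal rule with extrapolation by λz. Cl/F and Vd/F reported. Mean ± S.D., n = 4–9.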

Data set [4] is described as follows: Oral bioavailability in Sprague-Dawley rat at 0.1 mg/kg administered via gavage measured under fasted conditions by LC-MS/MS analysis. The class given is ADME, organism-based. As to conditions: in vivo.
Data set [5] in a line: Cmax in cynomolgus monkey at 5 mg/kg, po by LC-MS/MS analysis. More on the design: dose 5 mg/kg, route oral. The class given is ADME, organism-based, Macaca fascicularis. To be noted: in vivo. The method, boiled down:
(§2)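 Cynomolgus monkeys (n = 3) received a nominal 5 mg/kg dose in 50 mM HEPES, TCEP-treated to prevent disulfide formation. Dosing was either an IV bolus via cephalic or saphenous vein or oral. Arterial cannula blood was collected into NEM-containing heparinized tubes for up to 9 days and analyzed by LC-MS/MS. Noncompartmental analysis gave t1/2 = 0.693/λz and F% = dose-normalized mean AUCinf p.o./i.v. ×100.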

The nature of data set [6]: Tmax in Sprague-Dawley rat at 1 mg/kg, po administered via gavage measured under fasted conditions by LC-MS/MS analysis. The class given is ADME, organism-based. Further details: dose 1 mg/kg, route oral. As to conditions: in vivo. A digest of the protocol: (§3)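 Jugular-cannulated male Sprague-Dawley rats, 280–330 g, fasted overnight to 4 h post-dose. Single dose in 50 mM HEPES-buffered saline pH 7.4, by oral gavage or as tail-vein i.v. bolus. Blood into heparin/NEM tubes at 0–24 h. Plasma measured by LC-MS/MS; noncompartmental analysis; Tmax observed; Vd = dose/(AUCinf·λz).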

Data set [7] in a line: Apparent volume of distribution in Sprague-Dawley rat at 0.1 mg/kg, po administered via gavage measured under fasted conditions by LC-MS/MS analysis. It is filed as ADME, organism-based. Further details: dose 0.1 mg/kg, route oral. As to conditions: in vivo. The method, boiled down: as §1
The nature of data set [8]: Cmax in Sprague-Dawley rat kidney at 10 mg/kg, po administered as single dose measured per gm of tissue by LC-MS/MS analysis. The class given is ADME, organism-based. Further details: dose 10 mg/kg, route oral. The method, boiled down: (§4)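 Male Sprague-Dawley rats were dosed orally with 10 mg/kg/day, either once or daily for 5 days; n = 4 per group. Blood was taken by cardiac puncture and liver, kidney, brain and sciatic nerve were collected at 0–8 h post-dose. Tissues were homogenized in PBS containing NEM at equal volume per gram. NEM-derivatized analyte was extracted with methanol and quantified by LC-MS/MS (1–5000 ng/ml). Cmax is the observed value.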

Data set [9] in a line: Clearance in Sprague-Dawley rat at 0.1 mg/kg, iv administered as bolus injection measured under fasted conditions by LC-MS/MS analysis. It is filed as ADME, organism-based. More on the design: dose 0.1 mg/kg, route intravenous. To be noted: in vivo. A digest of the protocol:
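Male Sprague-Dawley rats (280–330 g), jugular vein cannulated, fasted overnight until 4 h post-dose. Single tail-vein bolus of 0.1, 1, 10 or 30 mg/kg in 50 mM HEPES buffered saline, pH 7.4. Blood drawn 0–24 h into heparin tubes containing NEM. Plasma quantified by LC-MS/MS after NEM derivatization. Noncompartmental analysis: AUClast by linear trapezoidal rule, Cl = dose/AUC0-∞. Mean ± S.D., n = 4–9.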

The nature of data set [10]: Apparent volume of distribution in cynomolgus monkey at 5 mg/kg, po by LC-MS/MS analysis. The class given is ADME, organism-based, Macaca fascicularis. To be noted: in vivo. More on the design: dose 5 mg/kg, route oral. A digest of the protocol:
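Cynomolgus monkeys (n = 3) dosed orally at a nominal 5 mg/kg in TCEP-treated 50 mM HEPES solution. Blood taken via iliac or femoral arterial cannula up to 9 days into heparin/NEM tubes. Plasma analyzed by LC-MS/MS. Cl/F and Vd/F derived noncompartmentally.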

The subject of data set [11] is Rattus norvegicus. As to the kind of experiment: Analgesic activity in Sprague-Dawley rat chronic constriction injury model assessed as change in paw withdrawal latency at 10 mg/kg/day, po measured 7 days after drug treatment cessation (reference value: -2.68 +/-0.43 s). It is filed as functional.
Data set [12] can be described thus: Phase 1 metabolic stability in human liver microsomes assessed as compound remaining at 10 uM measured for 1 hr by LC-MS/MS analysis in absence of cofactors. It is filed as ADME. To be noted: read-out: Stability. A digest of the protocol:
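Cofactor-free controls were run for each microsomal incubation: 0.5 mg/ml liver microsomes with 10 µM compound, omitting cofactors, so that cofactor-independent degradation could be measured. Samples were taken up to 1 h, quenched with acetonitrile containing internal standard, and the percent remaining was determined by LC-MS/MS.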
(In general: Microsomes from liver hold many membrane-bound enzymes, among them those of drug oxidation.)

Data set [13] in a line: Oral bioavailability in cynomolgus monkey at 5 mg/kg by LC-MS/MS analysis. The class given is ADME, organism-based, Macaca fascicularis. As to conditions: in vivo. A digest of the protocol: as §2
Data set [14] deals with Rattus norvegicus. The experiment in a line: AUC(0 to infinity) in Sprague-Dawley rat at 0.1 mg/kg, po administered via gavage measured under fasted conditions by LC-MS/MS analysis. Further details: time infinity, dose 0.1 mg/kg, route oral. The class given is ADME, organism-based, Plasma. As to conditions: in vivo. The method, boiled down: as §1
Data set [15] can be described thus: Cmax in Sprague-Dawley rat brain at 10 mg/kg/day, po administered for 5 days measured per gm of tissue by LC-MS/MS analysis. It is filed as ADME, organism-based. Further details: dose 10 mg/kg/day, route oral. A digest of the protocol:
as §4

The nature of data set [16]: Tmax in Sprague-Dawley rat at 30 mg/kg, po administered via gavage measured under fasted conditions by LC-MS/MS analysis. It is filed as ADME, organism-based. As to conditions: in vivo. Further details: dose 30 mg/kg, route oral. The method, boiled down:
as §3

The nature of data set [17]: AUC(0 to last) in Sprague-Dawley rat at 1 mg/kg, po administered via gavage measured under fasted conditions by LC-MS/MS analysis. The class given is ADME, organism-based. As to conditions: plasma. Further details: time 0 - last, dose 1 mg/kg, route oral. A digest of the protocol:
as §1

Data set [18] can be described thus: AUC(0 to last) in Sprague-Dawley rat at 0.1 mg/kg, po administered via gavage measured under fasted conditions by LC-MS/MS analysis. More on the design: time 0 - last, dose 0.1 mg/kg, route oral. To be noted: plasma. It is filed as ADME, organism-based. The method, boiled down:
as §1

Data set [19] in a line: Cmax in Sprague-Dawley rat at 1 mg/kg, po administered via gavage measured under fasted conditions by LC-MS/MS analysis. The class given is ADME, organism-based. As to conditions: in vivo. More on the design: dose 1 mg/kg, route oral. The method, boiled down:
as §1

The nature of data set [20]: Volume of distribution in Sprague-Dawley rat at 10 mg/kg, iv administered as bolus injection measured under fasted conditions by LC-MS/MS analysis. To be noted: in vivo. More on the design: dose 10 mg/kg, route intravenous. It is filed as ADME, organism-based. A digest of the protocol:
as §3

Data set [21] can be described thus: Cmax in Sprague-Dawley rat plasma at 10 mg/kg, po administered as single dose by LC-MS/MS analysis. It is filed as ADME, organism-based. More on the design: dose 10 mg/kg, route oral. The method, boiled down:
as §4

The nature of data set [22]: Apparent volume of distribution in Sprague-Dawley rat at 1 mg/kg, po administered via gavage measured under fasted conditions by LC-MS/MS analysis. It is filed as ADME, organism-based. Further details: dose 1 mg/kg, route oral. To be noted: in vivo. A digest of the protocol: as §1
A short description of data set [23]: Cmax in Sprague-Dawley rat at 0.1 mg/kg, po administered via gavage measured under fasted conditions by LC-MS/MS analysis. To be noted: in vivo. More on the design: dose 0.1 mg/kg, route oral. It is filed as ADME, organism-based. The method, boiled down:
as §1

The term AUC(0-inf) denotes the area under the concentration-time curve extrapolated to infinity. The term AUC(0-t) denotes exposure summed from dosing to a finite time, without extrapolation to infinity. By bioavailability is commonly meant dose-corrected exposure relative to a reference, in per cent. The term Cmax denotes the peak of the concentration-time curve. Usually Tmax stands for the time at which the peak concentration occurs. One may read the Vd/F as the volume of distribution divided by bioavailability. One may read the clearance as the volume of plasma or blood freed of the substance per unit of time. What is called AUC is the area under the concentration-time curve, a measure of exposure. The Vd is the apparent volume that relates the amount in the body to the concentration in plasma or blood. `O=C(O)c1cccc(-c2cccc(CCS)c2C(=O)O)c1` displayed an AUC(0-inf) in data set [1] of 37100 ng·h/mL. For the same molecule, the remaining at 1 h, 5 µM in data set [2] amounted to 55%. Besides, the exposure AUC(0-t) was determined as 76100 ng·h/mL in data set [3], 2610 ng·h/mL in data set [17] and 268 ng·h/mL in [18]. Moreover, the bioavailability in data set [4] is 17.4%; in [13], 39.1%. The Cmax in [5] came out at 10500 ng/mL; in [8] it was 405 ng/g; in data set [15], 32.4 ng/g; in [19], 1100 ng/mL; in data set [21], 4920 ng/mL; in data set [23], 62.6 ng/mL. Further, the Tmax came out at 0.58 h in data set [6] and 1.43 h in data set [16]. Besides, the values for the Vd/F in data set [7], in data set [10] and in [22] were 2.98 L/kg, 0.79 L/kg and 1.65 L/kg, respectively. In data set [9], this molecule showed a clearance of 1 mL/min/kg. Besides, the Time in the data set with Rattus norvegicus [11] was -1.53 s. Further, the remaining at 1 h, 10 µM in data set [12] was > 90%. In addition, the AUC in the data set with Rattus norvegicus [14] was 605 ng·h/mL. This molecule gave a Vd in data set [20] of 1.43 L/kg.
